ChEMBL document CHEMBL3853323, “Small Antimicrobial Agents Based on Acylated Reduced Amide Scaffold” (J Med Chem, 2016)
In brackets after ≈: the same amount, converted by molar mass. Activity calls are given as the source filed them. No cut-off for these calls is given here.

Columns and labels:
Escherichia coli = test: Antibacterial activity against Escherichia coli ATCC 25922 after 16 to 20 hrs by two fold serial dilution method; type: functional
Procedure, shortened: (§1)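 MIC as lowest concentration giving complete inhibition of growth after 20 h; at least three independent experiments, each in duplicate.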

Pseudomonas aeruginosa = test: Antibacterial activity against Pseudomonas aeruginosa ATCC 27853 after 16 to 20 hrs by two fold serial dilution method; type: functional; procedure, shortened: as §1
Klebsiella pneumoniae = test: Antibacterial activity against Klebsiella pneumoniae ATCC 13383 after 16 to 20 hrs by two fold serial dilution method; type: functional; procedure, shortened: as §1
Staphylococcus aureus [1] = test: Antibacterial activity against methicillin-resistant Staphylococcus aureus ATCC 33591 after 16 to 20 hrs by two fold serial dilution method; type: functional
Procedure, shortened: (§2)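 Broth MIC: the lowest concentration giving complete growth inhibition after 20 h. Run at least three times, in duplicate each time.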

[2] = system: Staphylococcus epidermidis; test: Antibacterial activity against methicillin-resistant Staphylococcus epidermidis RP62A after 16 to 20 hrs by two fold serial dilution method; type: functional; procedure, shortened: as §2
Enterococcus faecalis = test: Antibacterial activity against vancomycin resistant Enterococcus faecalis ATCC 700802 after 16 to 20 hrs by two fold serial dilution method; type: functional; procedure, shortened: as §2
[3] = Hemolytic activity in human RBC after 1 hr; type: ADME, cell-based, Erythrocyte; settings: human red blood cells
Procedure, shortened: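 Fresh K2EDTA human RBCs, PBS-washed, as 5% v/v suspension mixed 1:1 with compound dilutions, 37 °C for 1 h. Supernatant after centrifugation diluted in PBS, A540 read. % hemolysis relative to 2% Triton X-100 (positive) and PBS (negative). At least three runs, each in duplicate.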

[4] = Cytotoxicity against human HK2 cells assessed as cell viability at 25 ug/ml after 24 hrs by MTT assay; type: toxicity, cell-based; settings: hk-2, 24 h
Procedure, shortened: (§3)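 Cells seeded at 5×10^4 per well and left 12 h, then exposed 24 h to compound at 100, 50, 25, 12.5 or 6.25 μg/mL diluted in medium. Medium replaced, MTT added for 4 h, solubilized 12 h at 37 °C, A550 read; viability % = (A − Ablank)/(Acontrol − Ablank) × 100. Run at least three times.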

[5] = Cytotoxicity against human K562 cells assessed as cell viability at 25 ug/ml after 24 hrs by MTT assay; type: toxicity, cell-based; settings: k562, 24 h; procedure, shortened: as §3
Staphylococcus aureus [6] = test: Bactericidal activity against methicillin-resistant Staphylococcus aureus ATCC 33591 assessed as disruption of bacterial membrane at 25 ug/ml after 2 hrs by DAPI staining based fluorescence microscopy; type: functional
Procedure, shortened: (§4)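 Mid-log MRSA was exposed to compound at 37 °C for 2 h, pelleted and washed three times in PBS. Cells were stained sequentially with PI (5 µg/mL) and DAPI (10 µg/mL), 15 min each on ice in the dark. Imaged with a 100× oil objective; DAPI channel 460 nm, PI channel 620 nm.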

Staphylococcus aureus [7] = test: Bactericidal activity against methicillin-resistant Staphylococcus aureus ATCC 33591 assessed as disruption of bacterial membrane at 25 ug/ml after 2 hrs by propidium iodide staining based fluorescence microscopy; type: functional; procedure, shortened: as §4
Staphylococcus aureus [8] = test: Bactericidal activity against methicillin-resistant Staphylococcus aureus ATCC 33591 for 10 mins to 2 hrs by time kill assay; type: functional
Procedure, shortened: (§5)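 MRSA grown to mid-log in TSB was diluted to 10^6 CFU/mL. […] Samples were diluted 10^2–10^4-fold and plated on TSB agar. CFU were counted after overnight incubation at 37 °C and plotted against time.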

Staphylococcus aureus [9] = test: Bactericidal activity against methicillin-resistant Staphylococcus aureus ATCC 33591 at 25 to 50 ug/ml for 10 mins to 2 hrs by time kill assay; type: functional; procedure, shortened: as §5
Staphylococcus aureus [10] = test: Antibacterial activity against methicillin-resistant Staphylococcus aureus ATCC 33591 at 0.5 times MIC after 14 passages; type: functional
Procedure, shortened: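 Resistance passaging: the starting MIC was measured as in the MIC assay. Bacteria from the 1/2 MIC well seeded the next day's assay. Repeated daily for 14 passages.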

[11] = Cytotoxicity against human HK2 cells assessed as cell viability after 24 hrs by MTT assay; type: toxicity, cell-based, HK-2; procedure, shortened: as §3
[12] = Cytotoxicity against human K562 cells assessed as cell viability after 24 hrs by MTT assay; type: toxicity, cell-based; procedure, shortened: as §3

Compound	MIC (Escherichia coli)	MIC (Pseudomonas aeruginosa)	MIC (Klebsiella pneumoniae)	MIC (Staphylococcus aureus [1])	MIC [2]	MIC (Enterococcus faecalis)	HC50 at 1 h [3]	Activity [4]	Activity [5]	Activity (Staphylococcus aureus [6])	Activity (Staphylococcus aureus [7])	Activity (Staphylococcus aureus [8])	Activity (Staphylococcus aureus [9])	Activity (Staphylococcus aureus [10])	IC50 at 24 h [11]	IC50 at 24 h [12]
NCCCC[C@@H](CN(CC(=O)NCc1cccc2ccccc12)C(=O)CC12CC3CC(CC(C3)C1)C2)NC(=O)[C@@H](N)CCCCN	> 50 µg/mL	> 50 µg/mL	> 50 µg/mL	> 50 µg/mL	> 50 µg/mL	> 50 µg/mL										
CCCCCCCCCC(=O)N[C@@H](Cc1c[nH]c2ccccc12)C(=O)N[C@@H](CC(N)=O)C(=O)N[C@@H](CC(=O)O)C(=O)N[C@@H]1C(=O)NCC(=O)N[C@@H](CCCN)C(=O)N[C@@H](CC(=O)O)C(=O)N[C@H](C)C(=O)N[C@@H](CC(=O)O)C(=O)NCC(=O)N[C@H](CO)C(=O)N[C@@H]([C@H](C)CC(=O)O)C(=O)N[C@@H](CC(=O)c2ccccc2N)C(=O)O[C@@H]1C [DAPTOMYCIN]	> 50 µg/mL	> 50 µg/mL	> 50 µg/mL	0.5 µg/mL (≈ 0.309 µM)	0.5 µg/mL (≈ 0.309 µM)	1 µg/mL (≈ 0.617 µM)										
NCCCC[C@H](N)C(=O)N[C@@H](Cc1ccccc1)CN(CC(=O)NCc1ccc(-c2ccccc2)cc1)C(=O)CC12CC3CC(CC(C3)C1)C2	6.25 µg/mL (≈ 9.22 µM)	12.5 µg/mL (≈ 18.4 µM)	12.5 µg/mL (≈ 18.4 µM)	6.25 µg/mL (≈ 9.22 µM)	6.25 µg/mL (≈ 9.22 µM)	6.25 µg/mL (≈ 9.22 µM)	160 µg/mL	Non-Toxic	Non-Toxic							
NCCCC[C@@H](CN(CC(=O)NCc1cccc2ccccc12)C(=O)CCCN)NC(=O)c1ccc2ccccc2c1	> 50 µg/mL	> 50 µg/mL	> 50 µg/mL	25 µg/mL (≈ 44 µM)	25 µg/mL (≈ 44 µM)	25 µg/mL (≈ 44 µM)										
NCCCC[C@H](N)C(=O)N[C@@H](Cc1ccccc1)CN(CC(=O)NCc1cccc2ccccc12)C(=O)c1ccc2ccccc2c1	25 µg/mL (≈ 39.7 µM)	12.5 µg/mL (≈ 19.8 µM)	25 µg/mL (≈ 39.7 µM)	25 µg/mL (≈ 39.7 µM)	12.5 µg/mL (≈ 19.8 µM)	25 µg/mL (≈ 39.7 µM)	290 µg/mL	Non-Toxic	Non-Toxic							
N=C(N)NCCC[C@H](N)C(=O)N[C@@H](CCCCN)C(=O)N[C@@H](Cc1ccccc1)CN(CC(=O)NCC12CC3CC(CC(C3)C1)C2)C(=O)CC12CC3CC(CC(C3)C1)C2	6.25 µg/mL (≈ 7.66 µM)	6.25 µg/mL (≈ 7.66 µM)	> 25 µg/mL	3.12 µg/mL (≈ 3.82 µM)	3.12 µg/mL (≈ 3.82 µM)	6.25 µg/mL (≈ 7.66 µM)	250 µg/mL	Non-Toxic	Non-Toxic							
COLISTIN	0.5 µg/mL	1 µg/mL	0.5 µg/mL	> 50 µg/mL	> 50 µg/mL	> 50 µg/mL										
NCCCC[C@H](N)CN(CC(=O)NCc1cccc2ccccc12)C(=O)c1ccc2ccccc2c1	25 µg/mL (≈ 51.8 µM)	6 µg/mL (≈ 12.4 µM)	25 µg/mL (≈ 51.8 µM)	25 µg/mL (≈ 51.8 µM)	25 µg/mL (≈ 51.8 µM)	25 µg/mL (≈ 51.8 µM)										
NCCCC[C@H](NC(=O)[C@@H](N)CCCCN)C(=O)N[C@@H](Cc1ccccc1)CN(CC(=O)NCC12CC3CC(CC(C3)C1)C2)C(=O)CC12CC3CC(CC(C3)C1)C2	6.25 µg/mL (≈ 7.93 µM)	6.25 µg/mL (≈ 7.93 µM)	> 25 µg/mL	1.56 µg/mL (≈ 1.98 µM)	3.12 µg/mL (≈ 3.96 µM)	6.25 µg/mL (≈ 7.93 µM)	280 µg/mL	Non-Toxic	Non-Toxic	Active	Active	Dose-dependent effect	Active	Active		
NCCCC[C@H](N)C(=O)N[C@@H](Cc1ccccc1)CN(CC(=O)NCc1cccc2ccccc12)C(=O)CC12CC3CC(CC(C3)C1)C2	12.5 µg/mL (≈ 19.2 µM)	6.12 µg/mL (≈ 9.39 µM)	12.5 µg/mL (≈ 19.2 µM)	6.25 µg/mL (≈ 9.59 µM)	6.25 µg/mL (≈ 9.59 µM)	12.5 µg/mL (≈ 19.2 µM)	225 µg/mL	Non-Toxic	Non-Toxic							
N=C(N)NCCC[C@H](N)C(=O)N[C@@H](Cc1ccccc1)CN(CC(=O)NCc1cccc2ccccc12)C(=O)c1ccc2ccccc2c1	50 µg/mL (≈ 76 µM)	25 µg/mL (≈ 38 µM)	25 µg/mL (≈ 38 µM)	25 µg/mL (≈ 38 µM)	12.5 µg/mL (≈ 19 µM)	25 µg/mL (≈ 38 µM)	300 µg/mL								> 100 µg/mL	> 100 µg/mL
CC(C)(C)c1ccc(CNC(=O)CN(C[C@H](Cc2ccccc2)NC(=O)[C@@H](N)CCCCN)C(=O)CC23CC4CC(CC(C4)C2)C3)cc1	6.25 µg/mL (≈ 9.5 µM)	6.25 µg/mL (≈ 9.5 µM)	6.25 µg/mL (≈ 9.5 µM)	6.25 µg/mL (≈ 9.5 µM)	3.12 µg/mL (≈ 4.74 µM)	6.25 µg/mL (≈ 9.5 µM)	120 µg/mL	Non-Toxic	Non-Toxic							
NCCCC[C@H](N)C(=O)N[C@@H](Cc1ccccc1)CN(CC(=O)NCc1ccc(C(F)(F)F)cc1)C(=O)CC12CC3CC(CC(C3)C1)C2	6.25 µg/mL (≈ 9.33 µM)	12.5 µg/mL (≈ 18.7 µM)	6.25 µg/mL (≈ 9.33 µM)	6.25 µg/mL (≈ 9.33 µM)	3.12 µg/mL (≈ 4.66 µM)	6.25 µg/mL (≈ 9.33 µM)	200 µg/mL	Non-Toxic	Non-Toxic							
NCCCC[C@H](N)C(=O)N[C@@H](Cc1ccccc1)CN(CC(=O)NCc1cc(C(F)(F)F)cc(C(F)(F)F)c1)C(=O)CC12CC3CC(CC(C3)C1)C2	3.12 µg/mL (≈ 4.23 µM)	6.25 µg/mL (≈ 8.47 µM)	6.25 µg/mL (≈ 8.47 µM)	3.12 µg/mL (≈ 4.23 µM)	3.12 µg/mL (≈ 4.23 µM)	6.25 µg/mL (≈ 8.47 µM)	210 µg/mL	Non-Toxic	Non-Toxic							
NCCCC[C@@H](CN(CC(=O)NCc1cccc2ccccc12)C(=O)c1ccc2ccccc2c1)NC(=O)[C@@H](N)CCCCN	> 50 µg/mL	> 50 µg/mL	> 50 µg/mL	> 50 µg/mL	> 50 µg/mL	> 50 µg/mL										
NCCCC[C@H](NC(=O)[C@@H](N)CCCN)C(=O)N[C@@H](Cc1ccccc1)CN(CC(=O)NCC12CC3CC(CC(C3)C1)C2)C(=O)CC12CC3CC(CC(C3)C1)C2	6.25 µg/mL (≈ 8.07 µM)	6.25 µg/mL (≈ 8.07 µM)	> 25 µg/mL	3.12 µg/mL (≈ 4.03 µM)	3.12 µg/mL (≈ 4.03 µM)	6.25 µg/mL (≈ 8.07 µM)	200 µg/mL	Non-Toxic	Non-Toxic							
NCCCC[C@H](N)C(=O)N[C@@H](Cc1ccccc1)CN(CC(=O)N(Cc1ccccc1)Cc1ccccc1)C(=O)CC12CC3CC(CC(C3)C1)C2	6.25 µg/mL (≈ 9.03 µM)	25 µg/mL (≈ 36.1 µM)	12.5 µg/mL (≈ 18.1 µM)	6.25 µg/mL (≈ 9.03 µM)	6.25 µg/mL (≈ 9.03 µM)	6.25 µg/mL (≈ 9.03 µM)	180 µg/mL	Non-Toxic	Non-Toxic							
